What was measured:
[1] = Chemical stability in presence of snake venom phosphodiesterase 1 assessed as oligonucleotide degradation after 120 mins by PAGE; assay type: physicochemical; conditions: 2 h
[2] = Chemical stability in presence of 80% (v/v) human serum assessed as intact compound remaining after 8 hrs by PAGE; assay type: physicochemical; conditions: read-out: Stability
Procedure, shortened: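 Aptamer incubated in 80% v/v human serum at 37 °C for 8 h; intact full-length aptamer remaining quantified.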

Prothrombin = Prothrombin (Homo sapiens, UniProt P00734); assay: Binding affinity to human thrombin after 30 mins by non-equilibrium capillary electrophoresis
Procedure, shortened: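 Capillary electrophoresis of aptamer–thrombin mixtures: aptamer 1 nM with thrombin 4 nM in 20 mM Tris-HCl (1 mM MgCl2) pH 7.4 sample buffer; running buffer 100 mM sodium borate pH 8.35; separation +12 kV, injection 0.5 psi × 7.8 s. Kd derived from binding saturation curves over varied thrombin concentrations.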

Question: With `C=C1NC(=O)C(C)=CN1[C@H]1C[C@H](OP(=O)(O)OC[C@H]2O[C@@H](n3cnc4c(=O)[nH]c(N)nc43)[C@H](O)[C@@H]2OP(=O)(O)OC[C@H]2O[C@@H](n3cnc4c(N)ncnc43)[C@H](O)[C@@H]2OP(=O)(O)OC[C@H]2O[C@@H](n3ccc(N)nc3=O)[C@H](O)[C@@H]2OP(=O)(O)OC[C@H]2O[C@@H](n3cc(C)c(=O)[nH]c3=O)C[C@@H]2O)[C@@H](COP(=O)(O)O[C@H]2[C@@H](O)[C@H](n3cnc4c(=O)[nH]c(N)nc43)O[C@@H]2COP(=O)(O)O[C@H]2[C@@H](O)[C@H](n3cnc4c(=O)[nH]c(N)nc43)O[C@@H]2COP(=O)(O)O[C@H]2[C@@H](O)[C@H](n3cnc4c(=O)[nH]c(N)nc43)O[C@@H]2COP(=O)(O)O[C@H]2[C@@H](O)[C@H](n3cnc4c(=O)[nH]c(N)nc43)O[C@@H]2COP(=O)(O)O[C@H]2C[C@H](n3cc(C)c(=O)[nH]c3=O)O[C@@H]2COP(=O)(O)O[C@H]2C[C@H](n3cc(C)c(=O)[nH]c3=O)O[C@@H]2COP(=O)(O)O[C@H]2[C@@H](O)[C@H](n3cnc4c(=O)[nH]c(N)nc43)O[C@@H]2COP(=O)(O)O[C@H]2[C@@H](O)[C@H](n3cnc4c(=O)[nH]c(N)nc43)O[C@@H]2COP(=O)(O)O[C@H]2[C@@H](O)[C@H](n3cnc4c(N)ncnc43)O[C@@H]2COP(=O)(O)O[C@H]2[C@@H](O)[C@H](n3ccc(N)nc3=O)O[C@@H]2COP(=O)(O)O[C@H]2[C@@H](O)[C@H](n3cnc4c(=O)[nH]c(N)nc43)O[C@@H]2COP(=O)(O)O[C@H]2[C@@H](O)[C@H](n3cnc4c(=O)[nH]c(N)nc43)O[C@@H]2COP(=O)(O)O[C@H]2[C@@H](O)[C@H](n3cnc4c(=O)[nH]c(N)nc43)O[C@@H]2COP(=O)(O)O[C@H]2[C@@H](O)[C@H](n3cnc4c(N)ncnc43)O[C@@H]2COP(=O)(O)O[C@H]2C[C@H](n3cc(C)c(=O)[nH]c3=O)O[C@@H]2COP(=O)(O)O[C@H]2[C@@H](O)[C@H](n3cnc4c(=O)[nH]c(N)nc43)O[C@@H]2COP(=O)(O)O[C@H]2[C@@H](O)[C@H](n3cnc4c(=O)[nH]c(N)nc43)O[C@@H]2COP(=O)(O)O[C@H]2C[C@H](n3cc(C)c(=O)[nH]c3=O)O[C@@H]2COP(=O)(O)O[C@H]2[C@@H](O)[C@H](n3cnc4c(=O)[nH]c(N)nc43)O[C@@H]2COP(=O)(O)O[C@H]2[C@@H](O)[C@H](n3ccc(N)nc3=O)O[C@@H]2COP(=O)(O)O[C@H]2[C@@H](O)[C@H](n3ccc(N)nc3=O)O[C@@H]2COP(=O)(O)O[C@H]2C[C@H](n3cc(C)c(=O)[nH]c3=O)O[C@@H]2COP(=O)(O)O[C@H]2[C@@H](O)[C@H](n3cnc4c(=O)[nH]c(N)nc43)O[C@@H]2COP(=O)(O)O[C@H]2[C@@H](O)[C@H](n3cnc4c(N)ncnc43)O[C@@H]2COc2ccc3c(c2)Oc2cc(O)ccc2C32OC(=O)c3ccccc32)O1` (some centres not stated) as the molecule, how does the Stability [1] read?
Answer: The Stability was “Unstable”.

Question: And the remaining at 8 h [2]?
Answer: Its remaining at 8 h is 0%.

Question: And the Kd (Prothrombin)?
Answer: The Kd was 0.25 nM.

Question: With `C=C1NC(=O)C(C)=CN1[C@H]1C[C@H](OP(=O)(O)OC[C@H]2O[C@@H](n3cnc4c(=O)[nH]c(N)nc43)[C@H](O)[C@@H]2OP(=O)(O)OC[C@H]2O[C@@H](n3cnc4c(N)ncnc43)[C@H](O)[C@@H]2OP(=O)(O)OC[C@H]2O[C@@H](n3ccc(N)nc3=O)[C@H](O)[C@@H]2OP(=O)(O)OC[C@H]2O[C@@H](n3cc(C)c(=O)[nH]c3=O)C[C@@H]2OP(=O)(O)OC[C@@]23COCO[C@@H]([C@H](n4cc(C)c(=O)[nH]c4=O)O2)[C@@H]3O)[C@@H](COP(=O)(O)O[C@H]2[C@@H](O)[C@H](n3cnc4c(=O)[nH]c(N)nc43)O[C@@H]2COP(=O)(O)O[C@H]2[C@@H](O)[C@H](n3cnc4c(=O)[nH]c(N)nc43)O[C@@H]2COP(=O)(O)O[C@H]2[C@@H](O)[C@H](n3cnc4c(=O)[nH]c(N)nc43)O[C@@H]2COP(=O)(O)O[C@H]2[C@@H](O)[C@H](n3cnc4c(=O)[nH]c(N)nc43)O[C@@H]2COP(=O)(O)O[C@H]2C[C@H](n3cc(C)c(=O)[nH]c3=O)O[C@@H]2COP(=O)(O)O[C@H]2C[C@H](n3cc(C)c(=O)[nH]c3=O)O[C@@H]2COP(=O)(O)O[C@H]2[C@@H](O)[C@H](n3cnc4c(=O)[nH]c(N)nc43)O[C@@H]2COP(=O)(O)O[C@H]2[C@@H](O)[C@H](n3cnc4c(=O)[nH]c(N)nc43)O[C@@H]2COP(=O)(O)O[C@H]2[C@@H](O)[C@H](n3cnc4c(N)ncnc43)O[C@@H]2COP(=O)(O)O[C@H]2[C@@H](O)[C@H](n3ccc(N)nc3=O)O[C@@H]2COP(=O)(O)O[C@H]2[C@@H](O)[C@H](n3cnc4c(=O)[nH]c(N)nc43)O[C@@H]2COP(=O)(O)O[C@H]2[C@@H](O)[C@H](n3cnc4c(=O)[nH]c(N)nc43)O[C@@H]2COP(=O)(O)O[C@H]2[C@@H](O)[C@H](n3cnc4c(=O)[nH]c(N)nc43)O[C@@H]2COP(=O)(O)O[C@H]2[C@@H](O)[C@H](n3cnc4c(N)ncnc43)O[C@@H]2COP(=O)(O)O[C@H]2C[C@H](n3cc(C)c(=O)[nH]c3=O)O[C@@H]2COP(=O)(O)O[C@H]2[C@@H](O)[C@H](n3cnc4c(=O)[nH]c(N)nc43)O[C@@H]2COP(=O)(O)O[C@H]2[C@@H](O)[C@H](n3cnc4c(=O)[nH]c(N)nc43)O[C@@H]2COP(=O)(O)O[C@H]2C[C@H](n3cc(C)c(=O)[nH]c3=O)O[C@@H]2COP(=O)(O)O[C@H]2[C@@H](O)[C@H](n3cnc4c(=O)[nH]c(N)nc43)O[C@@H]2COP(=O)(O)O[C@H]2[C@@H](O)[C@H](n3ccc(N)nc3=O)O[C@@H]2COP(=O)(O)O[C@H]2[C@@H](O)[C@H](n3ccc(N)nc3=O)O[C@@H]2COP(=O)(O)O[C@H]2C[C@H](n3cc(C)c(=O)[nH]c3=O)O[C@@H]2COP(=O)(O)O[C@H]2[C@@H](O)[C@H](n3cnc4c(=O)[nH]c(N)nc43)O[C@@H]2COP(=O)(O)O[C@H]2[C@@H](O)[C@H](n3cnc4c(N)ncnc43)O[C@@H]2COc2ccc3c(c2)Oc2cc(O)ccc2C32OC(=O)c3ccccc32)O1` (some centres not stated) as the molecule, how does the Stability [1] read?
Answer: Its Stability is “Stable”.

Question: What about the Kd (Prothrombin) of the same molecule?
Answer: Its Kd is 0.27 nM.

Question: For `C=C1NC(=O)C(C)=CN1[C@H]1C[C@H](OP(=O)(O)OC[C@H]2O[C@@H](n3cnc4c(=O)[nH]c(N)nc43)[C@H](O)[C@@H]2OP(=O)(O)OC[C@H]2O[C@@H](n3cnc4c(N)ncnc43)[C@H](O)[C@@H]2OP(=O)(O)OC[C@H]2O[C@@H](n3ccc(N)nc3=O)[C@H](O)[C@@H]2OP(=O)(O)OC[C@H]2O[C@@H](n3cc(C)c(=O)[nH]c3=O)C[C@@H]2OP(=O)(O)OC[C@@]23CO[C@@H]([C@H](n4cc(C)c(=O)[nH]c4=O)O2)[C@@H]3O)[C@@H](COP(=O)(O)O[C@H]2[C@@H](O)[C@H](n3cnc4c(=O)[nH]c(N)nc43)O[C@@H]2COP(=O)(O)O[C@H]2[C@@H](O)[C@H](n3cnc4c(=O)[nH]c(N)nc43)O[C@@H]2COP(=O)(O)O[C@H]2[C@@H](O)[C@H](n3cnc4c(=O)[nH]c(N)nc43)O[C@@H]2COP(=O)(O)O[C@H]2[C@@H](O)[C@H](n3cnc4c(=O)[nH]c(N)nc43)O[C@@H]2COP(=O)(O)O[C@H]2C[C@H](n3cc(C)c(=O)[nH]c3=O)O[C@@H]2COP(=O)(O)O[C@H]2C[C@H](n3cc(C)c(=O)[nH]c3=O)O[C@@H]2COP(=O)(O)O[C@H]2[C@@H](O)[C@H](n3cnc4c(=O)[nH]c(N)nc43)O[C@@H]2COP(=O)(O)O[C@H]2[C@@H](O)[C@H](n3cnc4c(=O)[nH]c(N)nc43)O[C@@H]2COP(=O)(O)O[C@H]2[C@@H](O)[C@H](n3cnc4c(N)ncnc43)O[C@@H]2COP(=O)(O)O[C@H]2[C@@H](O)[C@H](n3ccc(N)nc3=O)O[C@@H]2COP(=O)(O)O[C@H]2[C@@H](O)[C@H](n3cnc4c(=O)[nH]c(N)nc43)O[C@@H]2COP(=O)(O)O[C@H]2[C@@H](O)[C@H](n3cnc4c(=O)[nH]c(N)nc43)O[C@@H]2COP(=O)(O)O[C@H]2[C@@H](O)[C@H](n3cnc4c(=O)[nH]c(N)nc43)O[C@@H]2COP(=O)(O)O[C@H]2[C@@H](O)[C@H](n3cnc4c(N)ncnc43)O[C@@H]2COP(=O)(O)O[C@H]2C[C@H](n3cc(C)c(=O)[nH]c3=O)O[C@@H]2COP(=O)(O)O[C@H]2[C@@H](O)[C@H](n3cnc4c(=O)[nH]c(N)nc43)O[C@@H]2COP(=O)(O)O[C@H]2[C@@H](O)[C@H](n3cnc4c(=O)[nH]c(N)nc43)O[C@@H]2COP(=O)(O)O[C@H]2C[C@H](n3cc(C)c(=O)[nH]c3=O)O[C@@H]2COP(=O)(O)O[C@H]2[C@@H](O)[C@H](n3cnc4c(=O)[nH]c(N)nc43)O[C@@H]2COP(=O)(O)O[C@H]2[C@@H](O)[C@H](n3ccc(N)nc3=O)O[C@@H]2COP(=O)(O)O[C@H]2[C@@H](O)[C@H](n3ccc(N)nc3=O)O[C@@H]2COP(=O)(O)O[C@H]2C[C@H](n3cc(C)c(=O)[nH]c3=O)O[C@@H]2COP(=O)(O)O[C@H]2[C@@H](O)[C@H](n3cnc4c(=O)[nH]c(N)nc43)O[C@@H]2COP(=O)(O)O[C@H]2[C@@H](O)[C@H](n3cnc4c(N)ncnc43)O[C@@H]2COc2ccc3c(c2)Oc2cc(O)ccc2C32OC(=O)c3ccccc32)O1` (some centres not stated), which Stability [1] is on record?
Answer: The Stability was “Stable”.

Question: And the Kd (Prothrombin)?
Answer: Its Kd is 0.18 nM.

From ChEMBL document CHEMBL1155379, “Effect of 3'-end capping of aptamer with various 2',4'-bridged nucleotides: Enzymatic post-modification toward a practical use of polyclonal aptamers” (Bioorg Med Chem Lett, 2010)
